Reference: ChEMBL document CHEMBL1137403, “Discovery of 2-[4-{{2-(2S,5R)-2-cyano-5-ethynyl-1-pyrrolidinyl]-2-oxoethyl]amino]- 4-methyl-1-piperidinyl]-4-pyridinecarboxylic acid (ABT-279): a very potent, selective, effective, and well-tolerated inhibitor of dipeptidyl peptidase-IV, useful for the treatment of diabetes” (J Med Chem, 2006)

Tests used:
[1] = Half life in Sprague-Dawley rat at 5 mg/kg, iv; format: ADME, organism-based; set-up: dose 5 mg/kg, route intravenous; details: in vivo
[2] = Volume of distribution in Sprague-Dawley rat at 5 mg/kg, iv; format: ADME, organism-based; set-up: dose 5 mg/kg, route intravenous; details: in vivo, read-out: Vss
[3] = AUC in Sprague-Dawley rat at 5 mg/kg, po; format: ADME, organism-based; set-up: dose 5 mg/kg, route oral; details: plasma
[4] = Oral bioavailability in Sprague-Dawley rat at 5 mg/kg, po; format: ADME, organism-based; details: in vivo
[5] = Half life in cynomolgus monkey at 2.5 mg/kg, po; format: ADME, organism-based, Macaca fascicularis; set-up: dose 2.5 mg/kg, route oral; details: in vivo
[6] = Cmax in cynomolgus monkey at 2.5 mg/kg, po; format: ADME, organism-based, Macaca fascicularis; set-up: dose 2.5 mg/kg, route oral; details: in vivo
[7] = Tmax in cynomolgus monkey at 2.5 mg/kg, po; format: ADME, organism-based, Macaca fascicularis; set-up: dose 2.5 mg/kg, route oral; details: in vivo
[8] = AUC in cynomolgus monkey at 2.5 mg/kg, po; format: ADME, organism-based, Macaca fascicularis; set-up: dose 2.5 mg/kg, route oral; details: plasma
[9] = target: Dipeptidyl peptidase 4 (Rattus norvegicus) (UniProt P14740); test: Inhibition of Zucker rat plasma DPP4 after 4 hrs at 1 mg/kg; format: functional, organism-based; set-up: dose 1 mg/kg
In short: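 Female Zucker diabetic fatty rats, 10 weeks old, fasted overnight, then given a single oral dose of 1 mg/kg or vehicle. Plasma DPP-IV activity inhibition and plasma drug level were measured 4 h post-dose, at the point when the rats were given free access to a liquid mixed meal (Ensure).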

[10] = species: Rattus norvegicus; test: GLP1 level in Zucker rat after 10 mins; format: functional
In short: (§1)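 Female ZDF rats, 10 weeks old, fasted overnight, then dosed orally with vehicle or drug. Four hours after dosing (t = 0) they had free access for 4 h to a liquid mixed meal (Ensure). Plasma was sampled for drug level, active GLP-1, insulin, glucagon and glucose.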

[11] = species: Rattus norvegicus; test: Insulin level in Zucker rat after 10 mins; format: functional; in short: as §1
[12] = species: Rattus norvegicus; test: Increase in insulin level in Zucker rat after 10 mins relative to control; format: functional; in short: as §1
[13] = species: Rattus norvegicus; test: Reduction in glucagon level in Zucker rat after 30 mins relative to control; format: functional; set-up: scale not given: the % may be the effect or the level left; in short: as §1
[14] = species: Rattus norvegicus; test: Reduction in postprandial glucose excursion in Zucker rat measured as AUC glucose (0-240 min); format: functional, organism-based; set-up: time < 4 hr; in short: as §1
[15] = species: Rattus norvegicus; test: Reduction in postprandial glucose excursion in Zucker rat measured as AUC glucose (0-240 min) relative to control; format: functional; set-up: scale not given: the % may be the effect or the level left; in short: as §1
[16] = target: Cytochrome P450 3A4 (Homo sapiens, UniProt P08684); test: Inhibition of CYP3A4; format: ADME
[17] = target: Cytochrome P450 2D6 (Homo sapiens, UniProt P10635); test: Inhibition of CYP2D6; format: ADME
[18] = target: Cytochrome P450 2C9 (Homo sapiens, UniProt P11712); test: Inhibition of CYP2C9; format: ADME
[19] = target: Voltage-gated inwardly rectifying potassium channel KCNH2 (Homo sapiens, UniProt Q12809); test: Binding affinity to hERG
[20] = Volume of distribution in terminal phase in Sprague-Dawley rat at 5 mg/kg, iv; format: ADME, organism-based; set-up: dose 5 mg/kg, route intravenous; details: in vivo, read-out: Vbeta
[21] = AUC in Sprague-Dawley rat at 5 mg/kg, iv; format: ADME, organism-based; set-up: dose 5 mg/kg, route intravenous; details: plasma
In short: (§2)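 Single intravenous dose. Plasma drug exposure is reported as area under the curve in µg-hr/mL. It is listed in the same table as T1/2, Vss, Vβ and plasma clearance (CLp).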

[22] = Plasma clearance in Sprague-Dawley rat at 5 mg/kg, iv; format: ADME, organism-based; set-up: dose 5 mg/kg, route intravenous
[23] = Half life in cynomolgus monkey at 2.5 mg/kg, iv; format: ADME, organism-based, Macaca fascicularis; set-up: dose 2.5 mg/kg, route intravenous; details: in vivo
[24] = Volume of distribution in cynomolgus monkey at 2.5 mg/kg, iv; format: ADME, organism-based, Macaca fascicularis; set-up: dose 2.5 mg/kg, route intravenous; details: in vivo, read-out: Vss
[25] = Volume of distribution in terminal phase in cynomolgus monkey at 2.5 mg/kg, iv; format: ADME, organism-based, Macaca fascicularis; set-up: dose 2.5 mg/kg, route intravenous; details: in vivo, read-out: Vbeta
[26] = AUC in cynomolgus monkey at 2.5 mg/kg, iv; format: ADME, organism-based, Macaca fascicularis; set-up: dose 2.5 mg/kg, route intravenous; details: plasma; in short: as §2
[27] = Plasma clearance in cynomolgus monkey at 2.5 mg/kg, iv; format: ADME, organism-based, Macaca fascicularis; set-up: dose 2.5 mg/kg, route intravenous

Sequence of Voltage-gated inwardly rectifying potassium channel KCNH2 (Q12809 whole entry): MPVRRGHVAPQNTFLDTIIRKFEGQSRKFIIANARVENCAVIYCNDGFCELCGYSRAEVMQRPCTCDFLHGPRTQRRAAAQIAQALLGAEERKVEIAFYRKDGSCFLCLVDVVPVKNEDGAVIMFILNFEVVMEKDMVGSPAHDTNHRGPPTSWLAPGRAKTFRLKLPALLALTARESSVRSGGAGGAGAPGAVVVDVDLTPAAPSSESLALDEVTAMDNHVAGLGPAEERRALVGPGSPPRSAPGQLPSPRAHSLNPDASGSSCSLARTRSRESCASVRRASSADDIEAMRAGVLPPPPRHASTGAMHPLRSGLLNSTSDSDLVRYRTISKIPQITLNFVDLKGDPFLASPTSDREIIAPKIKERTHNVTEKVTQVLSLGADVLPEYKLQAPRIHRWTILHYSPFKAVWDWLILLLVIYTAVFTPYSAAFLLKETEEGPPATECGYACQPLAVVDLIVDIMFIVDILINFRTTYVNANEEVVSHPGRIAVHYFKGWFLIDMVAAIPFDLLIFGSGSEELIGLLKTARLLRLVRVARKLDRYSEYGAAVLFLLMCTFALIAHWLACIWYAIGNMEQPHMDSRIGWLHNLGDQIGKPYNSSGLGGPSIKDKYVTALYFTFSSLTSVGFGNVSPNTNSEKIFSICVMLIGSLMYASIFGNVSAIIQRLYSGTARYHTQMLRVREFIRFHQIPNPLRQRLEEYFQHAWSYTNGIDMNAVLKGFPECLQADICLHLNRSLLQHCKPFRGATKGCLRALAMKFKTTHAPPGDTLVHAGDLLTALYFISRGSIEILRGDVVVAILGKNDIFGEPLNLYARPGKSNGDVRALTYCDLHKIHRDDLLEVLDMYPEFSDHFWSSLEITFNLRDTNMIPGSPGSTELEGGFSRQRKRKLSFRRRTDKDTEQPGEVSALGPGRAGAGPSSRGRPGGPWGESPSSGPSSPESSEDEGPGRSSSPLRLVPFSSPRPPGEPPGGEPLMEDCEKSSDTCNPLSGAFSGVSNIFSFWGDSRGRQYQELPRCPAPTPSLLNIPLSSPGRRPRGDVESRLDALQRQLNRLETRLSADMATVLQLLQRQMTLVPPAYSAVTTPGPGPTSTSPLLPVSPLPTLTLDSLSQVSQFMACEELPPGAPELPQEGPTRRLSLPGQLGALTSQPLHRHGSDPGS
Sequence of Cytochrome P450 2C9 (P11712 whole entry): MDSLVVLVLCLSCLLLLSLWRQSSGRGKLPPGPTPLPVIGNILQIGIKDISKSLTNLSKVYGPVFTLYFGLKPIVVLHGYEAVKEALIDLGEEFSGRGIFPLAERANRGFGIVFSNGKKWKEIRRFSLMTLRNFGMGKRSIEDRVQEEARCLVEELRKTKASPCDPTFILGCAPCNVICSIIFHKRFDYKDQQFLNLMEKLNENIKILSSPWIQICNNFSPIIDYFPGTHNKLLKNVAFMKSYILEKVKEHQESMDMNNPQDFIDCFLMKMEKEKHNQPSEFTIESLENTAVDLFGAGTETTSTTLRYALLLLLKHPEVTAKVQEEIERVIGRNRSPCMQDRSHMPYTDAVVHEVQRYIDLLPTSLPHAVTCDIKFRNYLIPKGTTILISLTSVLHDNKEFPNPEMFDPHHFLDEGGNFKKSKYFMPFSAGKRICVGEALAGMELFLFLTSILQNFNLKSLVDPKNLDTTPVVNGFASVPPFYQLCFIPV
Sequence of Cytochrome P450 2D6 (P10635 whole entry): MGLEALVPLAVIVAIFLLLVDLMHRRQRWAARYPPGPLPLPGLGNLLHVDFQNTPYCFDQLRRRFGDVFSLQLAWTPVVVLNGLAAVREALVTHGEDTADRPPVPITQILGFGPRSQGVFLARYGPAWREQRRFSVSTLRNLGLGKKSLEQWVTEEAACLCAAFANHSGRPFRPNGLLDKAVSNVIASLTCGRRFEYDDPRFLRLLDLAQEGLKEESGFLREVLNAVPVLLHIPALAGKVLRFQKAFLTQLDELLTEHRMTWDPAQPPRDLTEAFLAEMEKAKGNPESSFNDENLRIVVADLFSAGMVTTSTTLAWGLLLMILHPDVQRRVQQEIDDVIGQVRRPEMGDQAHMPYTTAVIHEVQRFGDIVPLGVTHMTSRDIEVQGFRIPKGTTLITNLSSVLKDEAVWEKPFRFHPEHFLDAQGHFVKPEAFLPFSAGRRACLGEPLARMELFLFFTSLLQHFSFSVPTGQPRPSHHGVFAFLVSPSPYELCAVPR
Sequence of Cytochrome P450 3A4 (P08684 whole entry): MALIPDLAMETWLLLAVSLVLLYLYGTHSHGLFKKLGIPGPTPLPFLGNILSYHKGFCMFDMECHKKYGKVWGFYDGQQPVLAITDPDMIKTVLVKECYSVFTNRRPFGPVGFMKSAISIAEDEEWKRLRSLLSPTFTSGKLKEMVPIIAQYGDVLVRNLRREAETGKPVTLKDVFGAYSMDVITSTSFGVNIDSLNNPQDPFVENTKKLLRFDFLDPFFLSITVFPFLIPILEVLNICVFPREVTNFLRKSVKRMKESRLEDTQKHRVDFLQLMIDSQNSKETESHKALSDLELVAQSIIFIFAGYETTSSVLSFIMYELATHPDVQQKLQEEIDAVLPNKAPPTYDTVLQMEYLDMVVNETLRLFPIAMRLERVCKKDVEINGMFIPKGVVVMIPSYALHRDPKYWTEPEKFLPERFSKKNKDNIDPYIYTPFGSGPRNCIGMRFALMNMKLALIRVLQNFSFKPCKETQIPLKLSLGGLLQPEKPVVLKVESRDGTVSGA
Sequence of Dipeptidyl peptidase 4 (Rattus norvegicus) (P14740 whole entry, looked up): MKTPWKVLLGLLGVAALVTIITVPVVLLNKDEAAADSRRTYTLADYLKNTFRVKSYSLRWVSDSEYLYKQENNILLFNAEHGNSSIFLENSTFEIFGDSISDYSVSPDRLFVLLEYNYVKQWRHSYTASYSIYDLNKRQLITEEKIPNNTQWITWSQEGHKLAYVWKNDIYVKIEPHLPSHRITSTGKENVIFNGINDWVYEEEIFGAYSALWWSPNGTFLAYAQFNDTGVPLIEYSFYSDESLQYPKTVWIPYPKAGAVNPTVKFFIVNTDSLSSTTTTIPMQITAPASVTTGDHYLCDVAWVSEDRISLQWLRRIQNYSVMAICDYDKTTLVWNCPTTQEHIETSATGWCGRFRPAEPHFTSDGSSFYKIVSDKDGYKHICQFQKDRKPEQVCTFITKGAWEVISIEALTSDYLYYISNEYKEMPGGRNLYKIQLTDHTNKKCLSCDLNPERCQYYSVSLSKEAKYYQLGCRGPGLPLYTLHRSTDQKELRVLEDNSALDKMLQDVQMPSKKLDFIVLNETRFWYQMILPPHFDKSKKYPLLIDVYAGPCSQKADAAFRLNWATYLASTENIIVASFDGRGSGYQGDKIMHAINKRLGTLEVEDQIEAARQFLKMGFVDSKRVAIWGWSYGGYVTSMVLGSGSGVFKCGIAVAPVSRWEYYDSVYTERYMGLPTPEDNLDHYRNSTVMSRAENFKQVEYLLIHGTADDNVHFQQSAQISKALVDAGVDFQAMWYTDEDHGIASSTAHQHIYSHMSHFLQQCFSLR

For `C#C[C@H]1CC[C@@H](C#N)N1C(=O)CNC1(C)CCN(c2cc(C(=O)O)ccn2)CC1`, the half-life [1] was 6.8 h, the Vd [2] was 2.2 L/kg and the AUC [3] was 2100 ng·h/mL. It also gave a bioavailability [4] of 28%, a half-life [5] of 2 h and a Cmax [6] of 140 ng/mL. For the same molecule, the Tmax [7] was 2.7 h, the AUC [8] was 580 ng·h/mL and the inhibition [9] was 87%. It also gave an Activity [10] of 29 pM, an Activity [11] of 39 ng/mL and an Activity [12] of 60%. For the same molecule, the Activity [13] was 50%, the AUC [14] was 12500 mg/dL·min and the Activity [15] was 50%. The IC50 [16] was > 30 µM, the IC50 [17] was > 30 µM and the IC50 [18] was > 30 µM. For the same molecule, the Ki [19] was > 45.1 µM, the Vd [20] was 6.7 L/kg and the AUC [21] was 7600 ng·h/mL. For the same molecule, the clearance [22] was 11.3 mL/min/kg, the half-life [23] was 1.7 h and the Vd [24] was 0.3 L/kg. It also gave a Vd [25] of 1.3 L/kg, an AUC [26] of 5200 ng·h/mL and a clearance [27] of 8.5 mL/min/kg.
